In ChEMBL document CHEMBL3044850, “Synthesis and biological activities of novel pyrazole oxime derivatives containing a 2-chloro-5-thiazolyl moiety” (2008):
In brackets after ≈: the same amount, converted by molar mass. Activity calls are given as the source filed them. The calls are words filed in the database; no cut-off is given here.

Legend:
Assay type in all cases: functional
Cucumis sativus = experiment: Growth regulation of Cucumis sativus (cucumber) seeds assessed as rhizogenesis at 10 ug/ml at 24 degC after 3 days by cucumber cotyledon test
Summary of the method: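 Cucumber seeds (JINKE No. 4) were germinated in the dark at 24 °C for 3 days, and cotyledons of uniform size were selected. Sample in DMF (10 µg/mL) was sprayed onto filter paper and dried, then the paper was wetted with distilled water. Ten cotyledons were incubated in the dark at 24 °C for 3 days. Rhizogenesis was counted per 10 hypocotyls, in triplicate, with a distilled-water control and Student's t test.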

Mycosphaerella arachidis = experiment: Fungicidal activity against Mycosphaerella arachidis assessed as growth inhibition at 50 ug/ml at 23 degC after 3 days; conditions: for inhibition of growth at 50 µg/mL: 72 h, read-out: GI
Summary of the method: (§1)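 Test solutions were made at 500 µg/mL and mixed 1:9 with agar medium to give 50 µg/mL plates. A 4 mm plug from the edge of actively growing mycelium was placed at the plate centre and incubated at 23 °C. Colony diameter was measured after 3 days against a sterile water plus medium blank, in triplicate. Inhibition = [(C − T)/C] × 100%.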

Fusarium graminearum = experiment: Fungicidal activity against Fusarium graminearum assessed as growth inhibition at 50 ug/ml at 23 degC after 3 days; conditions: for inhibition of growth at 50 µg/mL: 72 h, read-out: GI
Summary of the method: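 Mycelial growth test in agar plates with 50 µg/mL final compound (from 500 µg/mL solution diluted into medium). A 4 mm plug from active mycelium fringe is placed centrally and incubated at 23 °C. Diameter is read after 3 days against a sterile water plus medium blank, in triplicate. Inhibition I = [(C − T)/C] × 100%.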

Alternaria solani = experiment: Fungicidal activity against Alternaria solani assessed as growth inhibition at 50 ug/ml at 23 degC after 3 days; conditions: for inhibition of growth at 50 µg/mL: 72 h, read-out: GI; summary of the method: as §1
Cladosporium cucumerinum = experiment: Fungicidal activity against Cladosporium cucumerinum assessed as growth inhibition at 50 ug/ml at 23 degC after 3 days; conditions: 72 h, read-out: GI; summary of the method: as §1
[1] = system: Botryosphaeria berengeriana; experiment: Fungicidal activity against Botryosphaeria berengeriana assessed as growth inhibition at 50 ug/ml at 23 degC after 3 days; conditions: 72 h, read-out: GI; summary of the method: as §1
Tetranychus cinnabarinus = experiment: Insecticidal activity against Tetranychus cinnabarinus (carmine spider mite) in soybean tender shoots assessed as mortality at 0.2 mg/ml treated for 5 secs measured after 48 hr
Summary of the method: (§2)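 Insects held at 26 °C, 60% relative humidity, 14 h photoperiod. Acetone stock at 0.5 mg/mL is diluted with water containing TW-20. Soybean tender shoots bearing 60 insects are dipped for 5 s, drained, then kept under the same conditions. Mortality is scored after 48 h relative to untreated controls, in triplicate.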

Aphis medicaginis [2] = experiment: Insecticidal activity against Aphis medicaginis in soybean tender shoots assessed as mortality at 0.5 mg/ml treated for 5 secs measured after 48 hr; summary of the method: as §2
Aphis medicaginis [3] = experiment: Insecticidal activity against Aphis medicaginis in soybean tender shoots assessed as mortality at 0.2 mg/ml treated for 5 secs measured after 48 hr; summary of the method: as §2
Aphis medicaginis [4] = experiment: Insecticidal activity against Aphis medicaginis in soybean tender shoots assessed as mortality treated for 5 secs measured after 48 hr

| SMILES | Activity (Cucumis sativus) | inhibition of growth at 50 µg/mL (Mycosphaerella arachidis) | inhibition of growth at 50 µg/mL (Fusarium graminearum) | inhibition of growth at 50 µg/mL (Alternaria solani) | inhibition of growth at 50 µg/mL (Cladosporium cucumerinum) | inhibition of growth at 50 µg/mL [1] | mortality at 200 µg/mL (Tetranychus cinnabarinus) | mortality at 500 µg/mL (Aphis medicaginis [2]) | mortality at 200 µg/mL (Aphis medicaginis [3]) | mortality (Tetranychus cinnabarinus) | growth inhibition (GI) (Alternaria solani) | growth inhibition (GI) (Fusarium graminearum) | LC50 (Aphis medicaginis [4]) | growth inhibition (GI) (Mycosphaerella arachidis) |
| --- | --- | --- | --- | --- | --- | --- | --- | --- | --- | --- | --- | --- | --- | --- |
| CC(C)(C)C(=O)C(Oc1ccc(Cl)cc1)n1cncn1 (centres undefined) [TRIADIMEFON] | 50.2% | 73.4% | 72.6% | 66.1% | 81.5% | 86.7% |  |  |  |  |  |  |  |  |
| Cn1nc(C(F)(F)F)c(/C=N/OCc2cnc(Cl)s2)c1Sc1ccccc1 | 21.8% | 12.7% | 40.8% | 43.5% | 9.7% | 29.5% | 14.4% | 92.2% | 83.4% |  |  |  |  |  |
| Cn1nc(C(F)(F)F)c(/C=N/OCc2cnc(Cl)s2)c1Oc1ccc(Cl)cc1 | -34.3% | 11.8% | 36.3% |  | 15.4% | 32.1% |  | 92.3% | 84.4% | inactive | inactive |  |  |  |
| Cc1ccc(Oc2c(/C=N/OCc3cnc(Cl)s3)c(C(F)(F)F)nn2C)cc1C | -23.8% | 32.9% | 31.3% | 53.2% | 8.9% | 26.2% | 6.4% | 71.2% | 61.4% |  |  |  |  |  |
| COc1ccc(Oc2c(/C=N/OCc3cnc(Cl)s3)c(C(F)(F)F)nn2C)cc1 | 30.8% | 22.6% |  | 14.6% | 12.3% | 46.5% | 13.4% | 92.2% | 83.4% |  |  | inactive |  |  |
| Cn1nc(C(F)(F)F)c(/C=N/OCc2cnc(Cl)s2)c1Oc1cccc(Cl)c1 | 14.2% | 55.3% | 26.7% | 22.9% | 43.1% | 21.7% | 7.4% | 70.4% | 61.2% |  |  |  |  |  |
| Cc1ccccc1Oc1c(/C=N/OCc2cnc(Cl)s2)c(C(F)(F)F)nn1C | -26.8% | 10% | 21.2% | 42.6% | 32.6% | 35% | 9.3% | 90.4% | 81.3% |  |  |  |  |  |
| O=[N+]([O-])/N=C1\NCCN1Cc1ccc(Cl)nc1 [IMIDACLOPRID] |  |  |  |  |  |  |  | 94.7% | 92.1% |  |  |  | 9.1 µg/mL (≈ 35.6 µM) |  |
| Cn1nc(C(F)(F)F)c(/C=N/OCc2cnc(Cl)s2)c1Oc1ccc(Br)cc1 | 48.5% | 9.2% | 41.6% | 12.4% | 17.5% | 32.9% | 4.3% | 90.4% | 77.4% |  |  |  |  |  |
| Cn1nc(C(F)(F)F)c(/C=N/OCc2cnc(Cl)s2)c1Oc1ccc(F)cc1 | 28.6% | 67.2% | 29% | 26.9% | 53.4% | 24.2% | 13.4% | 90.2% | 75.3% |  |  |  |  |  |
| Cc1ccc(Oc2c(/C=N/OCc3cnc(Cl)s3)c(C(F)(F)F)nn2C)cc1 | 43.6% | 5.9% | 23.8% | 34.6% | 15.7% | 21% | 3.4% | 95.3% | 85.4% |  |  |  |  |  |
| Cn1nc(C(F)(F)F)c(/C=N/OCc2cnc(Cl)s2)c1Oc1ccc(C(C)(C)C)cc1 | 72.7% |  | 12.5% | 24.8% | 18.1% | 22.1% |  | 89.4% | 73.3% | inactive |  |  |  | inactive |
| Cc1cccc(Oc2c(/C=N/OCc3cnc(Cl)s3)c(C(F)(F)F)nn2C)c1 | 22.7% | 11.8% | 33.6% | 28% | 31.3% | 45.3% | 2.3% | 93.1% | 82.4% |  |  |  |  |  |
| Cn1nc(C(F)(F)F)c(/C=N/OCc2cnc(Cl)s2)c1Oc1ccccc1 | -12.5% | 8.7% | 22.4% | 65.6% | 21.6% | 30.3% | 11.2% | 41.4% | 20.2% |  |  |  |  |  |
| Cc1ccc(Cl)c(Oc2c(/C=N/OCc3cnc(Cl)s3)c(C(F)(F)F)nn2C)c1 | 37.9% | 10.1% |  | 32.3% | 48.5% | 29.8% | 17.4% | 83.4% | 69.2% |  |  | inactive |  |  |
| Cn1nc(C(F)(F)F)c(/C=N/OCc2cnc(Cl)s2)c1Oc1ccccc1Cl | 53.9% | 12.6% | 24.6% |  | 23.7% | 23.6% | 6.2% | 59.3% | 46.1% |  | inactive |  |  |  |
| Cc1nn(C)c(Oc2ccccc2)c1/C=N/OCc1ccc(C(=O)OC(C)(C)C)cc1 [FENPYROXYMATE] | 10.6% | 12.5% | 5.2% | 8.3% | 14.5% | 6.7% | 99.7% | 18.4% | 12.4% |  |  |  |  |  |
